Broadly, the MIC is the smallest concentration in the dilution series that meets the test's criterion for growth inhibition. A lower MIC goes with greater potency.

These results are taken from ChEMBL document CHEMBL1150325, “Synthesis of methyl 5-S-alkyl-5-thio-D-arabinofuranosides and evaluation of their antimycobacterial activity” (2008).

One assay has as its system Bacillus subtilis. In words: Antibacterial activity against Bacillus subtilis ATCC 6633 after 36 hrs visualized by MTT staining by broth macrodilution assay. Format: functional. The settings on record: ATCC 6633, 36 h. The procedure, abridged: (§1)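 Broth macrodilution adapted from NCCLS. E. coli and B. subtilis grown in Mueller-Hinton broth; M. smegmatis in Middlebrook 7H9 with 0.2% glycerol and ADC enrichment. Inocula were set to a 0.5 McFarland standard, giving a final density of 5.0 · 10⁵ cfu/mL. Incubated at 37 °C for 36 h and the MIC recorded.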

In assay [1] the test system is Mycolicibacterium smegmatis. In words: Antibacterial activity against Mycobacterium smegmatis ATCC 14468 assessed as inhibition zone diameter at 20 mg/mL after 24 hrs by Kirby-Bauer disk diffusion assay. Format: functional. To be noted: for zone of inhibition at 20000 µg/mL: ATCC 14468, 24 h, read-out: IZ. The procedure, abridged: (§2)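 Disk diffusion adapted from NCCLS. M. smegmatis was pre-grown about 24 h in 7H9 with 0.2% glycerol and ADC at 37.5 °C and 160 rpm, to OD₆₀₀ 0.27. It was swabbed onto Lennox or 7H10 agar with 0.5% glycerol and OADC. DMSO solutions (20 or 10 mg/mL) or control went onto 6 mm paper disks. Plates were incubated at 37 °C for 24 h, rechecked at day 6, and zone diameters measured in mm by ruler.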
Background: Agar diffusion results depend on both activity and mobility in agar.

A further assay deals with Escherichia coli. The assay is described as follows: Antibacterial activity against Escherichia coli ATCC 23722 after 36 hrs visualized by MTT staining by broth macrodilution assay. Format: functional. The settings on record: ATCC 23722, 36 h. The procedure, abridged: as §1
For assay [2], the target named is Diacylglycerol acyltransferase/mycolyltransferase Ag85C (Mycobacterium tuberculosis) (UniProt P9WQN9). In words: Inhibition of mycolyltransferase activity of Mycobacterium tuberculosis antigen 85C by UV-visible absorption spectroscopy. The procedure, abridged:
(§3)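 Purified ag85C (M. tuberculosis) in 10 mM Tris–HCl pH 7.5, 2 mM EDTA, 1 mM DTT, added to start the reaction. The mix holds sodium phosphate buffer, β-glucosidase, dextrose and the glucose-based p-nitrophenyl substrate analogue (stock 0.1–2.5 mM, in 10% v/v DMSO); test compound is added in DMSO. The coupled release of p-nitrophenolate is read at 405 nm every 20 s for 1 h, and activity is compared by the slopes.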

In assay [3] the test system is Mycolicibacterium smegmatis. In words: Antibacterial activity against Mycobacterium smegmatis ATCC 14468 after 36 hrs visualized by MTT staining by broth macrodilution assay. Format: functional. The settings on record: ATCC 14468, 36 h. The method, boiled down:
as §1

Assay [4] has as its system Mycolicibacterium smegmatis. In words: Antibacterial activity against Mycobacterium smegmatis ATCC 14468 assessed as inhibition zone diameter at 10 mg/mL after 24 hrs by Kirby-Bauer disk diffusion assay. The class given is functional. To be noted: for zone of inhibition at 10000 µg/mL: ATCC 14468, 24 h, read-out: IZ. The procedure, abridged:
as §2

Assay [5] deals with Diacylglycerol acyltransferase/mycolyltransferase Ag85C (Mycobacterium tuberculosis) (UniProt P9WQN9). In words: Inhibition of mycolyltransferase activity of Mycobacterium tuberculosis antigen 85C at 1 to 20 mM by UV-visible absorption spectroscopy. The method, boiled down:
as §3

The structures appear in SMILES notation. Converted amounts (≈) assume the structure as drawn. The source made the active and inactive calls.

Diacylglycerol acyltransferase/mycolyltransferase Ag85C (Mycobacterium tuberculosis), sequence (P9WQN9 whole entry): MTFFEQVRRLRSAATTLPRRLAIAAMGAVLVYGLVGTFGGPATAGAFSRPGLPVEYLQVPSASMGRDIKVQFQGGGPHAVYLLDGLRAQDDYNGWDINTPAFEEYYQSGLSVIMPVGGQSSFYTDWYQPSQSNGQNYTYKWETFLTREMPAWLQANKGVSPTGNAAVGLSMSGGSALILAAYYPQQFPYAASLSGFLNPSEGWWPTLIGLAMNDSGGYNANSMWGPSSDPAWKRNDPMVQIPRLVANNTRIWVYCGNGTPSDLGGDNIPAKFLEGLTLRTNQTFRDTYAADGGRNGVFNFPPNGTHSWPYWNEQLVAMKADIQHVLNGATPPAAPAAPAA

With `CCCCCCCCSC[C@H]1O[C@@H](OC)[C@@H](O)[C@@H]1O`, the figures for the MIC (against Bacillus subtilis; in the assay on Escherichia coli; in assay [3]) were 512 µg/mL (≈ 1.75 mM), more than 1020 µg/mL and 512 µg/mL (≈ 1.75 mM), respectively. Also, the zone of inhibition at 20000 µg/mL in assay [1] was found to be 13.5 mm. In addition, the outcome in assay [2] was Active. In addition, the zone of inhibition at 10000 µg/mL in assay [4] was determined as 7.5 mm.
As to `CCCCSC[C@H]1O[C@H](OC)[C@@H](O)[C@@H]1O`, the MIC (against Bacillus subtilis; against Escherichia coli; in assay [3]) was more than 1020 µg/mL each time. The result in assay [1] and in assay [4] was inactive.
As for `CCCCSC[C@H]1O[C@@H](OC)[C@@H](O)[C@@H]1O`, the MIC (in the assay on Bacillus subtilis; in the assay on Escherichia coli; in assay [3]) was more than 1020 µg/mL each time. The outcome in assay [1], in assay [4] and in assay [5] was inactive.
As for `NNC(=O)c1ccncc1` [ISONIAZID], the MIC in assay [3] was 2 µg/mL (≈ 0.0146 mM).
For the compound `CCCCCCSC[C@H]1O[C@H](OC)[C@@H](O)[C@@H]1O`, the results for the MIC (in the assay with Bacillus subtilis; with Escherichia coli; in assay [3]) were more than 1020 µg/mL, more than 1020 µg/mL and 1020 µg/mL (≈ 3.87 mM), respectively. The outcome in assay [1] and in assay [4] was inactive. The result in assay [2] was Active.
`CCCCCCCCSC[C@H]1O[C@H](OC)[C@@H](O)[C@@H]1O`: the results for the minimum inhibitory concentration (MIC) (against Bacillus subtilis; against Escherichia coli; in assay [3]) were 128 µg/mL (≈ 0.438 mM), more than 1020 µg/mL and 256 µg/mL (≈ 0.875 mM), respectively. Besides, the zone of inhibition at 20000 µg/mL in assay [1] is 17.5 mm. For the same compound, in assay [2], the result was Active. Also, the zone of inhibition at 10000 µg/mL in assay [4] was 14.5 mm.
`CCCCCCSC[C@H]1O[C@@H](OC)[C@@H](O)[C@@H]1O`: the MIC in the assay on Bacillus subtilis was more than 1020 µg/mL; in the assay with Escherichia coli, more than 1020 µg/mL; in assay [3], 1020 µg/mL (≈ 3.87 mM). The outcome in assay [1] and in assay [4] was inactive. The result in assay [2] was Active.
